# Screening data from PubChem.
# HCV NS3 hel inh = inhibitors of HCV NS3 helicase, primary screen, biochemical, Cy5 molecular beacon fluorescence | Hepatitis C virus NS3 helicase | NS3 helicase DNA unwinding | inhibition, % at 10.9 µM | 290,000 tested, 0.56% active | AID 1800, 2009;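 active means inhibition above the mean of all tested compounds plus 3 SD, set per campaign, cut at about 35% in these data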;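 further: 0% = DMSO wells and 100% = thioflavine S control wells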
#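 Compound dosing – single dose, 10.9 µM nominal final, DMSO 0.8% final · System – NS3 helicase fragment of HCV · Buffer or medium – MOPS pH 6.5, MgCl2, DTT, Tween20, BSA · Signal – Cy5 beacon fluorescence read at start and 1 h · Also added – annealed dual-labelled DNA beacon duplex, ATP-started · Schedule – 1 h at 25 °C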
# rCAG binder = binders of r(CAG) RNA repeats, primary screen, biochemical, fluorescence; 370,000 tested, 1.3% active; inhibition, % at 3 µM; r(CAG) RNA repeat, TO-PRO-1 dye displacement fluorescence;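 active means inhibition above the plate cutoff, the mean of all test compounds on that plate plus 3 SD, cut at about 35% in these data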;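 further: 0% = DMSO alone and 100% = 100 µM mitoxantrone as full dye displacement; higher means more dye released from RNA so lower well fluorescence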
# TAAR1 antag = human TAAR1 antagonists, primary screen, Fluo-8 calcium fluorescence, CHO RD-HGA16 cells; Trace amine-associated receptor 1 (Homo sapiens), Q96RJ0; antagonist; inhibition, % at 3 µM; 360,000 tested, 1.5% active; AID 624466, 2012;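 active means inhibition above a per-plate cutoff, the mean inhibition of test compounds on that plate plus 3 SD, cut at about 49% in these data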;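 further: 0% = DMSO plus EC80 beta-PEA response and 100% = DMSO alone without agonist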
# Target sequence (Q96RJ0 whole entry, looked up): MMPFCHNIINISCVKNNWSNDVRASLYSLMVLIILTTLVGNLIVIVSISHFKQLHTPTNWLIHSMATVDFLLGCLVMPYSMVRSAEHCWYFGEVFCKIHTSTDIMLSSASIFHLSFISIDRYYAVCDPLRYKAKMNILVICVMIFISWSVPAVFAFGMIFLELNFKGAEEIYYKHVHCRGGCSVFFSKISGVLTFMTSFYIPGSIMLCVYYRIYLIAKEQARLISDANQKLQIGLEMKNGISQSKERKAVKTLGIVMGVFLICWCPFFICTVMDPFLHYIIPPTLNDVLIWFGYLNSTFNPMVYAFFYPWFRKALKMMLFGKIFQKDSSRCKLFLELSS
#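 Test system: hTAAR1-expressing CHO RD-HGA16 cells, Gα16-coupled; Probe or stimulus: EC80 β-phenethylamine stimulus; Compound dosing: single nominal final test compound concentration of 3 µM; Timing: 140 s kinetic read after compound, 140 s after agonist; Signal: Fluo-8 calcium-sensitive fluorescence; Measure: % inhibition of agonist calcium response; Controls: DMSO and EC80 PEA controls.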
# HCV core dimer = inhibitors of HCV core protein dimerization, primary screen, biochemical, TR-FRET, high-throughput; TR-FRET GST/Flag-core106 dimerization, 1536-well; inhibition, % at 5 µM; 300,000 tested, 0.33% active; AID 1899, 2009;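 active means inhibition above the mean of all tested compounds plus 3 SD, set per screening campaign, cut at about 45% in these data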
#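 test system = GST/Flag-tagged HCV core106 proteins | probe or stimulus = Eu donor and XL665 acceptor anti-tag antibodies | times = compound-protein-antibody incubation 4 h at 22.5 °C | signal = TR-FRET, excitation 340 nm, emission 617 and 671 nm | measure = percent inhibition of core106 dimerization signal | controls = wells lacking GST-core106 and wells with excess unlabelled core106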
# TAAR1 agonist = human TAAR1 agonists, primary screen, Fluo-8 calcium fluorescence, CHO RD-HGA16 cells | Trace amine-associated receptor 1 (Homo sapiens), Q96RJ0 | vehicle wells 0%, saturating PEA agonist 100% | activation, % at 3 µM | 360,000 tested, 0.99% active | AID 624467, 2012;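 active means activation above the mean activation of all test compounds in the run plus 3 SD, cut at about 38% in these data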
#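 System: CHO-derived RD-HGA16 cells with stable Gα16 and human TAAR1 / Times: 17-24 h plating, Fluo-8 75 min 37 °C, 30 min RT / Technique: calcium-sensitive Fluo-8 signal, excitation 470-495, emission 515-575 nm / Measure: % activation relative to PEA EC100 response / Benchmarks: DMSO and PEA EC100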
# TAAR1 ag confirm = human TAAR1 agonists, retest of hits, confirmation, Fluo-8 calcium fluorescence, CHO RD-HGA16 cells | 2,400 tested, 82% active | scaled: DMSO 0%, maximal phenethylamine 100% | activation, % at 3 µM | shares compounds with TAAR1 agonist;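 active means activation above a cutoff set at the run's mean compound activation plus 3 SD, cut at about 39% in these data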
# Ga16 nonsel ag = nonselective calcium mobilization agonists, CHO-Ga16 cells, counter-screen for hTAAR1 agonist project, cell-based, fluorescence, CHO-Ga16 parental line. activation, % at 3 µM. 2,400 tested, 50% active. Fluo-8 calcium fluorescence; normalized to maximal ATP response, DMSO zero. AID 651787, 2012. shares compounds with TAAR1 agonist;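 active means activation above the run cutoff, the mean activation over all tested wells plus 3 SD, cut at about 12% in these data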;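 further: 0% = DMSO wells and 100% = maximal ATP response on the peak over basal ratio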
# TAAR1 desens = TAAR1 desensitization by agonist hits, confirmation, counter-screen for TAAR1 agonist project, cell-based, fluorescence, tachyphylaxis | 2,400 tested, 46% active | CHO RD-HGA16 hTAAR1, Fluo-8 calcium, beta-PEA response inhibition | inhibition, % at 3 µM | AID 651951, 2012 | shares compounds with TAAR1 agonist;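 active means inhibition above the run cutoff, the mean inhibition of all test compounds plus 3 SD, cut at about 49% in these data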;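 further: beta-PEA stimulus applied at its EC80; loss of beta-PEA calcium signal after compound pretreatment read as receptor desensitization; 0% = DMSO with beta-PEA at EC80 and 100% = DMSO alone without agonist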
# Ga16 nonsel ant = inhibition of ATP-evoked calcium response in CHO-Ga16 cells, counter-screen for TAAR1 agonist project, cell-based, fluorescence; CHO-Ga16 ATP-induced calcium, Fluo-8 fluorescence; inhibition, % at 3 µM; 2,400 tested, 39% active; shares compounds with TAAR1 agonist;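 active means inhibition above the plate's mean compound inhibition plus 3 SD, computed per plate, cut at about 22% in these data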;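 further: 0% = EC80 ATP with DMSO and 100% = DMSO wells without ATP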
# An asterisk follows results filed as active; i = inactive; · = no result given. A selection: hits, their analogues and other compounds. The true share with any hit is near 3.7%.
SMILES,HCV NS3 hel inh,rCAG binder,TAAR1 antag,HCV core dimer,TAAR1 agonist,TAAR1 ag confirm,Ga16 nonsel ag,TAAR1 desens,Ga16 nonsel ant
COc1ccccc1OCC(=O)NNC(=O)C1CCN(c2ncnc3sc(C)c(C)c23)CC1,·,-2,44,·,9,·,·,·,·
COC(=O)C[C@H]1CC[C@@H]2[C@H](COc3ccc(NC(=O)c4cccc(F)c4)cc3C(=O)N2C)O1,·,0,·,·,·,·,·,·,·
CCCOc1c(OC)cccc1C1CC(=O)Nc2cc3c(cc21)OCCO3 (stereo not drawn),-1,-1,-12,17,39*,10,9,-10,-2
Cc1ccccc1Oc1ccc(Oc2ccccc2C)nn1,0,-6,28,6,60*,-2,0,-10,-2
COc1ccc(C(=O)CSc2nnc(-c3cccnc3)n2-c2ccccc2)cc1,·,2,·,·,·,·,·,·,·
COc1ccc(CNCCc2ccccc2)cc1OCC(N)=O,8,1,-3,-2,52*,75*,1,22,-3
NC(Cc1ccc(C(F)(F)F)cc1)c1csc(Nc2nccc(C(F)(F)F)n2)n1 (stereo not drawn),·,13,41,·,61*,43*,20*,40,23*
CC(C)[C@@H](CO)N(Cc1cn(Cc2ccccc2)nn1)S(=O)(=O)c1ccccc1Br,·,0,·,·,·,·,·,·,·
O=C(c1ccc(N2CCOCC2)c([N+](=O)[O-])c1)N1CCCCC1,1,-7,-13,-4,1,·,·,·,·
CC(C)CNS(=O)(=O)/C=C/c1cc2c(cc1CNC(=O)OC(C)(C)C)OCO2,·,5,·,·,·,·,·,·,·
C/C(=C\C=C(C#N)C#N)c1cc(C#N)c(N)o1,2,-44,37,·,99*,30,33*,27,25*
CC(C)c1nc2c(c(=O)c3ccccc3n2C)c(=O)n1CCc1ccccc1,9,2,23,14,76*,43*,37*,28,20
CC(NC(=O)Cc1ccc(-c2ccccc2)cc1)c1ccccc1 (stereo not drawn),-3,0,22,0,60*,17,18*,7,9
Cn1c(C(=O)OCC(=O)NCCc2ccccc2)cc2sccc21,-4,-4,48,-2,98*,10,1,4,1
Cc1cc(C(=O)CN2C(=O)C(=O)N(Cc3ccco3)C2=O)c(C)n1CCc1ccc(F)cc1,·,21,7,·,48*,88*,9,43,12
Cc1ccc(-c2c(C(=O)N/N=C/c3ccsc3)nnn2-c2nonc2N)cc1,-2,2,50*,15,133*,125*,90*,72*,34*
CN1CC=C(c2ccccc2)N(c2ccccc2)C1=O,·,3,·,·,·,·,·,·,·
CN(C)C(=O)CNc1ccn2nc(-c3cccc(OCCN4CCOCC4)c3)cc2n1,·,0,-4,·,3,·,·,·,·
COc1ccc(C(=O)C2(C(=O)NC3CCCC3)CC(c3ccccc3C(F)(F)F)=NO2)cc1 (stereo not drawn),·,-1,·,·,·,·,·,·,·
CC(C)(C)OC(=O)CNC(=O)c1nc[nH]c1C(=O)NCc1ccccc1,6,-10,4,-12,9,·,·,·,·
CCCOc1ccc(OC(=O)c2ccc(Br)o2)cc1,-1,-6,102*,7,137*,115*,95*,85*,79*
Cc1ccc(Nc2cc(C)nc(NCc3ccccc3)n2)cc1,-67,5,2,-13,56*,88*,42*,45,27*
COC(=O)[C@]12C[C@H](CC(=O)NCCC(C)C)C(=O)N(Cc3ccc(Cl)cc3Cl)C1=C[C@H](C(C)(C)C)O[C@@H]2C,·,9,·,·,·,·,·,·,·
COc1ccc(C2C(C(=O)N3CCN(c4ccccc4C)CC3)CC(=O)N2c2ccc(OC)cc2)cc1 (stereo not drawn),·,2,·,·,·,·,·,·,·
Cc1ccc(C)c(NC(=O)CSc2ncnc3nc[nH]c23)c1,-1,1,9,1,4,·,·,·,·
SMILES,HCV NS3 hel inh,rCAG binder,TAAR1 antag,HCV core dimer,TAAR1 agonist,TAAR1 ag confirm,Ga16 nonsel ag,TAAR1 desens,Ga16 nonsel ant
COc1cccc(N2CN(CCc3ccccc3)CNC2=S)c1,-3,-4,81*,0,96*,93*,1,80*,1
Cc1ccc(C)c(N/C(N)=N/c2nc(C)cc(C)n2)c1,-10,16,98*,-8,116*,105*,67*,99*,76*
COC(=O)[C@@]1(Sc2ccc(C)cc2)CC(=O)N(c2ccc(Cl)cc2)[C@@H]1c1ccccc1,·,3,48,·,1,·,·,·,·
COC(=O)c1c(-n2c(C)cc(C=O)c2C)sc2c1CCCC2,1,-4,72*,9,41*,-4,1,0,3
CC(=O)Nc1ccc(-n2cnnn2)cc1,2,-3,8,3,5,·,·,·,·
CCOc1ccc2noc3c2c1C(=O)c1ccccc1-3,0,i,43,-15,69*,26,36*,28,40*
